Screens deposited in PubChem BioAssay by Johns Hopkins Ion Channel Center.
MrgX1 agonist: agonists of human MrgX1 receptor; MrgX1-HEK293 cells, Fluo-4 calcium fluorescence, agonist mode; active compounds read high; 310,000 compounds, 0.44% hits; B-score at 10 µM; Q96LB2;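 active = calcium response B-score plate-corrected fluorescence ratio at least 3 library SD, with starting fluorescence B-score inside 5 SD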
Target sequence (Q96LB2 whole entry, looked up): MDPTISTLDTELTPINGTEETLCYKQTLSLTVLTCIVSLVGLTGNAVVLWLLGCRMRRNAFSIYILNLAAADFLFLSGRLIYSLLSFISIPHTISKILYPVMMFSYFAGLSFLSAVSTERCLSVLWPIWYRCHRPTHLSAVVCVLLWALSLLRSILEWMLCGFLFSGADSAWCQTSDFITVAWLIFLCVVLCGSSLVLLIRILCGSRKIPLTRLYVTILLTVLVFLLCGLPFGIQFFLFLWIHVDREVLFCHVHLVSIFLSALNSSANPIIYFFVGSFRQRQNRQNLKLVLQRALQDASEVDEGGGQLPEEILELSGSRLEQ
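Material – MrgX1-expressing HEK293 cells · Input – 15,000 cells seeded per well · Dosing – compound as first of three additions · Times – overnight seeding, then 1 h dark dye loading · Measured by – kinetic Fluo-4 NW fluorescence of intracellular calcium · Read-out – B-scored fluorescence response ratio · Benchmarks – positive and negative control wells on each plate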
MrgX1 allo act: allosterically activates human MrgX1 receptor signaling; MrgX1-HEK293, Fluo-4 calcium flux, FDSS; active compounds read high; AID 588675; B-score at 10 µM; Q96LB2; 310,000 compounds, 0.63% hits;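 active = plate-corrected calcium response at least 3 library SD above typical, normal starting fluorescence, not activating the receptor alone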;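 also: compound read alongside a low EC10 to EC30 dose of BAM8-22 agonist; peak minus trough fluorescence over baseline measured at the second addition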
Kir21 inh: blocks the mouse Kir2.1 inward-rectifier potassium channel; P35561; HEK293-Kir2.1, FluxOR thallium flux fluorescence; active compounds read low; B-score at 10 µM; 310,000 compounds, 0.85% hits;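 active = fluorescence ratio B-score at or below minus 3 SD of library scores, with starting-brightness B-score within 2 SD, cut at about -4.2 in these data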;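 also: channel flux triggered by added potassium and thallium sulfate stimulus; B-score of peak minus minimum fluorescence over baseline after thallium stimulus; more negative B-score means stronger Kir2.1 block with less thallium influx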
MrgX1 antag: human MrgX1 receptor antagonism, primary screen; MRGX1-HEK293 calcium flux, Fluo-4, BAM8-22 antagonism; active compounds read low; B-score at 10 µM; 310,000 compounds, 1.3% hits; AID 588676;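 active = calcium-response B-score plate-corrected more than 3 library SD below zero, starting fluorescence within 5 deviations, no agonist response on first addition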;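 also: peak minus trough fluorescence over baseline after final BAM8-22 challenge near maximal dose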
RGS4 block: human RGS4 inhibition | P49798 | HEK293 M3R/RGS4 inducible, Fluo-4 calcium flux; active compounds read high; triggered by carbachol at its EC20 | B-score at 10 µM | 310,000 compounds, 0.45% hits | AID 463165;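 active = B-score, a plate-corrected calcium signal, over three deviations above library mean, with baseline fluorescence within five deviations of library mean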;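 also: RGS4 expression induced by doxycycline in cells with stable M3 receptor; B-score is computed from the integrated fluorescence ratio over baseline after carbachol; higher B-score means a larger calcium signal and so more RGS4 inhibition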
Target sequence (P49798 whole entry, looked up): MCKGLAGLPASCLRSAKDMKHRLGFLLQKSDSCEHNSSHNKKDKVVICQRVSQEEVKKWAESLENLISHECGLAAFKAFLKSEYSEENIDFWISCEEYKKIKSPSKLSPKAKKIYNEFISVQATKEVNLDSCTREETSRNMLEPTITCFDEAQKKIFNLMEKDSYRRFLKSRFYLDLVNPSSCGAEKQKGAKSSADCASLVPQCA
RGS4 act: potentiators or activators of RGS4. 310,000 compounds, 0.92% hits. HEK293 M3R/inducible RGS4, carbachol calcium flux Fluo4; active compounds read low. AID 463111. B-score at 10 µM;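 active = B-score of the integrated calcium signal more than 4 SD below the library mean, with starting fluorescence not abnormally high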;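 also: negative B-score means reduced calcium response which marks RGS4 activation or potentiation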
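Assay system: HEK293 FlpIn-TREx cells, stable M3R, doxycycline-inducible RGS4 / Probe or stimulus: carbachol, ECmax concentration / Times: overnight RGS4 induction, 30 min dye load 37 °C, 20 min compound RT / Signal: kinetic calcium fluorescence imaging with Fluo4-AM dye, 2 µM / Measure: Agonist-evoked peak-minus-minimum fluorescence over baseline, integrated ratio, B score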
RGS4 inh valid: validation of RGS4 inhibitors | AID 492999 | HEK293 M3R/RGS4, carbachol calcium Fluo-4 fluorescence; carbachol added at its EC20; 0 = buffer wells, 100 = carbachol control | shares compounds with RGS4 block | 1,700 compounds, 65% hits | calcium response, % at 10 µM;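 active = duplicate-averaged calcium response above the buffer-only control mean plus 5 SD of those controls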;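 also: integrated fluorescence ratio F max minus min over baseline F0; higher response in RGS4-induced cells means RGS4 inhibition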
RGS4 uninduced: counter-screen for RGS4 inhibitors: effect in non-induced cells; activity (percent), % at 10 µM; shares compounds with RGS4 block; HEK293 M3R non-induced, carbachol calcium Fluo-4; submaximal (EC20) carbachol stimulus; buffer wells 0%, carbachol control wells 100%; 1,900 compounds, 20% hits; AID 493000; call rule not given here;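 also: RGS4 induction absent so cells express M3R without RGS4; higher means more calcium signal and flags a non-specific hit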
M3R basal Ca ctr: second RGS4 inhibitor counter-screen in uninduced cells lacking carbachol; shares compounds with RGS4 block; HEK293 M3R/RGS4 non-induced, Fluo-4 calcium, no carbachol; normalised: buffer wells 0%, carbachol wells 100%; calcium response (agonist-mode artifact), % at 10 µM; 1,900 compounds, 22% hits;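 active = duplicate-averaged calcium rise in uninduced cells above buffer wells' mean plus 5 SD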
* marks the source's active call; other numbers are inactive results; i = inactive; x = not tested or not shown. Only some compounds are listed: those with a hit (about 4.1% of all), similar ones and a draw of the others.

SMILES	MrgX1 agonist	MrgX1 allo act	Kir21 inh	MrgX1 antag	RGS4 block	RGS4 act	RGS4 inh valid	RGS4 uninduced	M3R basal Ca ctr
CC1=NN(C(=O)c2ccccc2C)C(O)(c2ccc(Cl)cc2)C1 (centres undefined)	i	i	-1.3	i	i	i	x	x	x
OCC1OC(n2cnc3c(NC4CCCCC4)ncnc32)C(O)C1O (centres undefined)	i	i	0.35	i	i	i	x	48%*	i
O=C(/C=C/NNC(=O)c1ccc(Cl)cc1)c1ccccc1	i	i	-0.76	i	6.1*	i	i	i	i
CCC(=O)c1ccccc1OCCN1C(=O)NC(C)(C)C1=O	i	i	-1.4	i	i	i	x	x	x
O=C1CN(C(=O)COc2ccccc2)c2ccccc2N1	i	i	0.85	i	i	i	x	x	x
CC1=NN(c2ccc(Cl)cc2)C(=O)C1C(c1cccc(O)c1)c1c(C)[nH]n(-c2ccc(Cl)cc2)c1=O (centres undefined)	i	i	-0.77	i	i	i	x	36%*	i
Cc1ccc(C=Nc2ccc(N(C)C)cc2)o1	i	i	1.6	i	5.3*	i	10%*	i	i
CCOc1cc(/C=C\[N+](=O)[O-])ccc1OCC(=O)Nc1ccccc1C	i	i	0.87	i	43*	i	54%*	47%*	i
COc1cccc(CN2CCN(C(=O)c3cc(-c4ccccn4)nc4ccc(Cl)cc34)CC2)c1	i	i	-1.5	i	i	i	x	x	x
O=C(CCN1CCOCC1)c1ccc(Br)cc1	i	i	0.3	i	8.4*	i	29%*	i	16%*
CCC(=O)N/N=C/c1ccc(-c2ccc(Cl)cc2)o1	i	i	1.7	i	i	i	x	x	x
CCOc1ccccc1/C=N/NC(=O)c1cccc(Cl)c1	i	i	-1.5	i	i	i	x	x	x
Cc1ccc(Nc2nc(N)nc(CSc3nc4ccccc4s3)n2)cc1	i	i	-0.39	i	5.1*	i	8.0%*	i	i
CCc1cccc2c1Sc1ccccc1CC2N1CCNCC1 (centres undefined)	i	i	-4.2	i	i	i	x	x	x
CCOC(=O)c1[nH]c2ccc(Br)cc2c1NC(=O)CNC	i	i	-0.01	i	i	i	x	x	x
CCN(CC)CCCNC(=O)c1cc2c(=O)n(CC)c3ccccc3c2s1	i	i	0.57	i	i	i	x	x	x
COc1ccc(CCN2C(=O)CC(NNC(=O)c3ccc(F)cc3)C2=O)cc1OC (centres undefined)	i	i	-0.03	i	i	i	x	x	x
COCCCNC(=O)c1cn(Cc2c(F)cccc2Cl)nn1	i	i	-0.01	i	5.1*	i	i	i	i
CCCOc1ccc(S(=O)(=O)N2CCN(C)CC2)c2ccccc12	i	i	-1.9	i	i	i	x	x	x
O=[N+]([O-])/C=C\c1ccc(N2CCCC2)c(F)c1	x	x	-1.4	x	36*	i	34%*	i	75%*
Cc1ccc(-c2cc(-c3ccc(F)cc3)c(C#N)c(N)n2)o1	27*	i	-2.2	i	i	i	i	i	i
COc1ccc(NC(=O)CCCC2=NS(=O)(=O)c3ccccc3N2)cc1	i	i	-2.1	i	i	i	x	x	x
Cc1ccc(S(=O)(=O)CC(O)COc2ccc(F)cc2Cl)cc1 (centres undefined)	i	i	-3.5	i	i	i	x	x	x
CCc1n[nH]c2c1/C(=N\O)CC(c1ccccc1)C2 (centres undefined)	i	i	-0.19	i	i	i	x	x	x
CC(=O)N(C1CC(C)C(C#N)(C#N)C1(C#N)C#N)N(C)C (centres undefined)	i	i	-0.05	i	28*	i	62%*	i	9.0%*
SMILES	MrgX1 agonist	MrgX1 allo act	Kir21 inh	MrgX1 antag	RGS4 block	RGS4 act	RGS4 inh valid	RGS4 uninduced	M3R basal Ca ctr
O=C(O)c1cccc(NS(=O)(=O)c2ccc(C3CCCCC3)cc2)c1	i	i	0.09	i	i	i	x	x	x
Nc1cccn2c(-c3ccc(Cl)c(Cl)c3)cnc12	i	i	-0.82	i	12*	i	7.5%*	i	i
Cc1cc(Cl)ccc1OCC(=O)NNC(=O)c1ccco1	i	i	-0.41	i	i	i	x	i	i
O=C(Nc1ccccc1-c1ccccc1)C1CCCC1	i	i	-2.6	i	i	i	x	x	x
CC(=O)Nc1cccc(NC(=O)COc2nncc3ccccc23)c1	i	i	1.3	i	i	i	x	x	x
COC(=O)C(C)Sc1nc2c(c(=O)[nH]c(=O)n2C)n1CCC(C)C (centres undefined)	i	i	-0.57	i	5.7*	i	26%*	56%*	i
OC(CNC1CCCC1)COc1ccccc1Br (centres undefined)	i	i	-0.01	i	i	i	x	x	x
O=C(Nc1ccc(F)cc1)c1ccc2nsnc2c1	i	i	1.4	i	i	i	x	x	x
Cc1[nH]c2ccccc2c1/C=N/Nc1nc(N2CCCCC2)nc(N2CCCCC2)n1	i	i	1.8	i	11*	i	38%*	63%*	i
Cc1ccccc1-n1c(=O)c2ccccc2n2cnnc12	i	i	0.61	i	i	i	x	x	x
C/C(=N/NC(=O)CNc1ccc(C)cc1)c1ccc(Cl)cc1	i	i	0.18	i	5.5*	i	7.0%*	i	i
COc1ccc(CNC(=O)C2CCN(S(=O)(=O)c3ccccc3)CC2)cc1	i	i	-1.5	i	i	i	x	x	x
Cc1ccc(-c2nc3cnccn3c2Nc2ccc3c(c2)OCO3)o1	i	i	-1.1	i	i	i	x	x	x
